According to ChEMBL document CHEMBL3351742, “Novel quinazoline-urea analogues as modulators for Aβ-induced mitochondrial dysfunction: design, synthesis, and molecular docking study” (Eur J Med Chem, 2014):

Experiments:
[1] = test system: HT-22; test: Inhibition of beta-amyloid peptide-induced mitochondrial permeability transition pore opening in mouse HT22 cells assessed as increase in green/red fluorescence ratio at 5 uM pre-incubated for 10 mins before Abeta peptide addition by JC-1 assay; format: cell-based; parameters: scale not given: the % may be the effect or the level left
How it was run: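 HT-22 mouse hippocampal cells (DMEM, 10% FBS, 37 °C, 5% CO2), 30,000/well seeded a day ahead; loaded with 7.5 μM JC-1 (final) in phenol red-free Opti-MEM for 1 h 15 min at 37 °C, PBS-washed. Compound 5 μM for 10 min, then Aβ1–42 5 μM. Fluorescence read hourly for 3 h, red ex/em 530/580, green 485/530; green/red ratio change relative to Aβ alone (100%).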

[2] = Toxicity against mouse HT22 cells assessed as cell viability at 5 uM after 24 hrs by MTT assay; format: cell-based, HT-22; conditions: read-out: Activity
How it was run: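 HT-22 cells, 5000/well, given compound at 5 μM without Aβ, 24 h at 37 °C. MTT added for 2 h at 37 °C, formazan dissolved in 10% Triton X-100/isopropanol with 0.1 M HCl for 1 h at room temperature; absorbance at 570 nm, vehicle-control values subtracted to derive viability.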

Structure (SMILES) | Activity [1] [%] | viability at 24 h, 5 µM [2] [%]
O=C(Nc1cccc(F)c1)Nc1cc2ncncc2cc1OCc1ccc(F)cc1 | 61.5 | –
O=C(Nc1ccc(Cl)c(Cl)c1)Nc1cc2ncncc2cc1OCc1ccc(Cl)cc1 | 91 | –
O=C(Nc1cccc(F)c1)Nc1cc2ncncc2cc1OCc1ccccc1F | 56.9 | –
O=C(Nc1cccc(F)c1)Nc1cc2ncncc2cc1OCc1ccccc1 | 38 | 100
O=C(Nc1ccc(C(F)(F)F)cc1)Nc1cc2ncncc2cc1OCc1ccccc1F | 68.6 | –
Cc1ccc(NC(=O)Nc2cc3ncncc3cc2OCc2ccc(F)cc2)cc1 | 99.2 | –
O=C(Nc1cccc(F)c1)Nc1cc2ncncc2cc1OCc1cccc(F)c1 | 27 | 104
Cc1ccc(NC(=O)Nc2cc3ncncc3cc2OCc2ccccc2Cl)cc1 | 54.7 | –
O=C(Nc1cc2ncncc2cc1OCc1ccccc1)Nc1cccc2ccccc12 | 76 | –
O=C(Nc1ccc(Cl)c(Cl)c1)Nc1cc2ncncc2cc1OCc1ccc(F)cc1 | 155 | –
O=C(Nc1ccc(C(F)(F)F)cc1)Nc1cc2ncncc2cc1OCc1ccc(Cl)cc1 | 48 | –
Cc1ccc(NC(=O)Nc2cc3ncncc3cc2OCc2ccccc2)cc1 | 154 | –
O=C(Nc1cccc(Cl)c1)Nc1cc2ncncc2cc1OCc1ccc(F)cc1 | 67.9 | –
O=C(Nc1ccccc1F)Nc1cc2ncncc2cc1OCc1ccc(Cl)cc1 | 24 | 102
O=C(Nc1cccc(Cl)c1)Nc1cc2ncncc2cc1OCc1ccc(Cl)cc1 | 64 | –
Cc1ccc(NC(=O)Nc2cc3ncncc3cc2OCc2ccccc2F)cc1 | 26.7 | 131
O=C(Nc1ccc(Cl)c(Cl)c1)Nc1cc2ncncc2cc1OCc1ccccc1 | 73 | –
Cc1ccc(NC(=O)Nc2cc3ncncc3cc2OCc2ccc(Cl)cc2)cc1 | 63 | –
O=C(Nc1ccc(C(F)(F)F)cc1)Nc1cc2ncncc2cc1OCc1ccc(F)cc1 | 81 | –
O=C(Nc1cccc(F)c1)Nc1cc2ncncc2cc1OCc1ccc(Cl)cc1 | 29 | 100
O=C(Nc1cc2ncncc2cc1OCc1ccccc1F)Nc1cccc2ccccc12 | 39.4 | 83
Cc1ccc(NC(=O)Nc2cc3ncncc3cc2OCc2cccc(F)c2)cc1 | 81 | –
O=C(Nc1ccccc1F)Nc1cc2ncncc2cc1OCc1ccccc1Cl | 31 | 101
O=C(Nc1cccc(Cl)c1)Nc1cc2ncncc2cc1OCc1ccccc1F | 51.4 | –
O=C(Nc1ccccc1F)Nc1cc2ncncc2cc1OCc1ccc(F)cc1 | 80.3 | –
